Results from ChEMBL document CHEMBL3994569, “Synthesis, anti-varicella-zoster virus and anti-cytomegalovirus activity of quinazoline-2,4-diones containing isoxazolidine and phosphonate substructures” (Eur J Med Chem, 2017).

Columns and labels:
[1] = (§1) Cytotoxicity against HEL cells infected with Cytomegalovirus assessed as alteration in cell morphology by microscopic method; type: cell-based; conditions: human, HEL cells infected with Cytomegalovirus
Method in brief: (§2)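 In the HEL cultures used for the antiviral assays, cell morphology was examined microscopically across varying compound concentrations. MCC is the minimum concentration causing a microscopically detectable alteration of cell morphology.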

[2] = tested on: Human alphaherpesvirus 3; experiment: Antiviral activity against thymidine kinase expressing Varicella-Zoster virus OKA infected in HEL cells assessed as reduction in virus plaque formation; type: functional, cell-based, strain Oka vaccine
Method in brief: (§3)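 Confluent HEL fibroblast cultures were infected with VZV at an input of 100 PFU and incubated with varying compound concentrations. Plaques were counted once plaque formation was complete in untreated infected controls.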

[3] = tested on: Human alphaherpesvirus 3; experiment: Antiviral activity against thymidine kinase deficient Varicella-Zoster virus 07-1 infected in HEL cells assessed as reduction in virus plaque formation; type: functional, cell-based; method in brief: as §3
[4] = (§4) Cytotoxicity against HEL cells infected with Varicella-Zoster virus assessed as alteration in cell morphology by microscopic method; type: cell-based; conditions: human, HEL cells infected with Varicella-Zoster virus; method in brief: as §2
[5] = tested on: HEL; experiment: (§5) Cytotoxicity against HEL cells infected with Varicella-Zoster virus assessed as growth inhibition; type: cell-based; conditions: human, hel
[6] = tested on: Cytomegalovirus; experiment: Antiviral activity against Cytomegalovirus AD169 infected in HEL cells assessed as reduction in virus plaque formation; type: functional, cell-based
Method in brief: (§6)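 Confluent HEL fibroblast cultures infected with 100 PFU of HCMV and kept with varying compound concentrations. Plaques scored once plaque formation was complete in untreated infected controls.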

[7] = tested on: Cytomegalovirus; experiment: Antiviral activity against Cytomegalovirus Davis infected in HEL cells assessed as reduction in virus plaque formation; type: functional, cell-based; method in brief: as §6
[8] = tested on: L1210; experiment: Anti-proliferative activity against mouse L1210 cells measured after 48 hrs by coulter counter method; type: ADME, cell-based; conditions: Mus musculus, L1210, 48 h
Method in brief: (§7)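 Cells at 300,000–500,000 cells/mL, combined 1:1 by volume with compound dilutions, incubated at 37 °C: L1210 for two days, CEM for three days, HeLa for four days. Cells counted by Coulter counter.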

[9] = tested on: CCRF-CEM; experiment: Anti-proliferative activity against human CEM cells measured after 72 hrs by coulter counter method; type: ADME, cell-based; method in brief: as §7
[10] = tested on: HeLa; experiment: Anti-proliferative activity against human HeLa cells measured after 72 hrs by coulter counter method; type: ADME, cell-based
[11] = tested on: Human adenovirus 2; experiment: Antiviral activity against Human adenovirus 2 infected in HEL cells assessed as reduction in virus-induced cytopathogenicity; type: functional, cell-based; conditions: Human mastadenovirus C
Method in brief: (§8)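 Confluent HEL fibroblast monolayers were infected with 100 CCID50 of virus and incubated with varying concentrations of compound. Cytopathicity was scored once it was complete in untreated infected controls.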

[12] = Cytotoxicity against virus infected HEL cells assessed as alteration in cell morphology by microscopic method; type: cell-based; conditions: human; method in brief: as §2
[13] = tested on: Human alphaherpesvirus 2; experiment: Antiviral activity against Herpes simplex virus 2 G infected in HEL cells assessed as reduction in virus-induced cytopathogenicity; type: functional, cell-based; conditions: Human alphaherpesvirus 2, strain G
[14] = tested on: HEL; experiment: Cytotoxicity against HEL cells infected with Cytomegalovirus assessed as growth inhibition; type: cell-based; conditions: human
[15] = tested on: HEL; experiment: as §1; type: cell-based; conditions: human, hel; method in brief: as §2
[16] = tested on: HEL; experiment: as §4; type: cell-based; conditions: human, hel; method in brief: as §2
[17] = tested on: HeLa; experiment: Anti-proliferative activity against human HeLa cells measured after 4 days by coulter counter method; type: ADME, cell-based; method in brief: as §7
[18] = tested on: HMEC-1; experiment: Anti-proliferative activity against HMEC1 cells by coulter counter method; type: ADME, cell-based, Homo sapiens
Method in brief: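 HMEC-1 cells at 300,000–500,000 cells/mL, mixed 1:1 by volume with serial dilutions of test compound, incubated at 37 °C. Cell number counted by Coulter counter.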

[19] = tested on: Human alphaherpesvirus 3; experiment: Potency index, ratio of acyclovir EC50 to compound EC50 for thymidine kinase deficient Varicella-Zoster virus 07-1 infected in HEL cells assessed as reduction in virus plaque formation; type: functional
[20] = as §5; type: cell-based; conditions: human, HEL cells infected with Varicella-Zoster virus
[21] = tested on: Human alphaherpesvirus 1; experiment: Antiviral activity against Herpes simplex virus 1 KOS infected in HEL cells assessed as reduction in virus-induced cytopathogenicity; type: functional, cell-based; conditions: Human alphaherpesvirus 1, KOS; method in brief: as §8
[22] = tested on: Human alphaherpesvirus 1; experiment: Antiviral activity against thymidine kinase-deficient acyclovir-resistant Herpes simplex virus 1 KOS infected in HEL cells assessed as reduction in virus-induced cytopathogenicity; type: functional, cell-based; conditions: Human alphaherpesvirus 1, KOS; method in brief: as §8
[23] = Human alphaherpesvirus 3, strain Oka vaccine, HEL
[24] = Human alphaherpesvirus 3, 07-1, HEL
[25] = Human betaherpesvirus 5, AD169, HEL
[26] = Human betaherpesvirus 5, Davis, HEL

| Structure (SMILES) | MCC [1] | EC50 [2, 23] | EC50 [3, 24] | MCC [4] | CC50 [5] | EC50 [6, 25] | EC50 [7, 26] | IC50 [8] | IC50 ([9]; Homo sapiens, CCRF-CEM, 72 h) | MCC [12] | CC50 [14] | other results |
| --- | --- | --- | --- | --- | --- | --- | --- | --- | --- | --- | --- | --- |
| CCOP(=O)(OCC)[C@@H]1C[C@@H](Cn2c(=O)n(C(=O)c3ccccc3)c(=O)c3ccccc32)ON1C | 100 µM | 7.5 µM | 13.7 µM | ≥ 100 µM | > 100 µM | > 100 µM | > 100 µM | ≥ 159 µM | 70 µM | – | – | IC50 [10]: 96 µM |
| Cc1cn([C@H]2C[C@H](F)[C@@H](CO)O2)c(=O)[nH]c1=O [ALOVUDINE] | – | – | – | – | – | – | – | – | – | > 250 µM | – | EC50 [11]: 10 µM |
| Nc1ccn([C@H]2CC[C@@H](CO)O2)c(=O)n1 [ZALCITABINE] | – | – | – | – | – | – | – | – | – | > 250 µM | – | EC50 [11]: 7.2 µM |
| Nc1nc(O)c2ncn(COC(CO)CO)c2n1 [GANCICLOVIR] | > 350 µM | – | – | – | – | 14.9 µM | 6.5 µM | – | – | > 100 µM | > 350 µM | EC50 [13]: 0.055 µM |
| CCOP(=O)(OCC)C1CC(Cn2c(=O)n(Cc3ccc(F)cc3)c(=O)c3ccccc32)ON1Cc1ccccc1 (mixture of isomers; trans) | – | – | – | – | 6.6 µM | – | – | – | – | – | 6.6 µM | MCC [15]: 100 µM; EC50 [2]: 3 µM; EC50 [3]: 3.6 µM; MCC [16]: 100 µM; EC50 [6]: ≥ 6.5 µM; EC50 [7]: 8.94 µM; IC50 ([9]; ccrf-cem): 13 µM; IC50 ([17]; hela): 18 µM; IC50 ([18]; hmec-1): 26 µM; Ratio EC50 [19]: 10 - 14 |
| CCOP(=O)(OCC)C1CC(Cn2c(=O)n(Cc3ccccc3)c(=O)c3ccccc32)ON1Cc1ccccc1 (mixture of isomers; cis) | 100 µM | – | 13.2 µM | 100 µM | – | – | – | 18 µM | 10 µM | – | 9 µM | EC50 [2]: 7.3 µM; CC50 [20]: 9 µM; EC50 [6]: ≥ 3 µM; EC50 [7]: 6.5 µM; IC50 ([17]; hela): 33 µM; IC50 ([18]; Homo sapiens, HMEC-1): 28 µM |
| O=c1[nH]c(=O)n([C@H]2C[C@H](O)[C@@H](CO)O2)cc1/C=C/Br [BRIVUDINE] | – | 0.005 µM | 22.7 µM | > 300 µM | 300 µM | – | – | – | – | > 250 µM | – | EC50 [13]: 146 µM |
| CCOP(=O)(OCC)[C@@H]1C[C@@H](Cn2c(=O)n(C(=O)c3ccc(F)cc3)c(=O)c3ccccc32)ON1C (relative stereo) | 100 µM | 6.9 µM | 10.7 µM | ≥ 100 µM | 14.7 µM | > 20 µM | > 20 µM | > 250 µM | – | ≥ 100 µM | – | EC50 [21]: 39 µM; EC50 [13]: 12 µM; EC50 [22]: 9 µM; EC50 [11]: 17.5 µM |
| CCOP(=O)(OCC)[C@@H]1C[C@@H](Cn2ccc(=O)n(C(=O)c3ccccc3)c2=O)ON1C | 100 µM | 83.6 µM | > 100 µM | > 100 µM | – | > 100 µM | > 100 µM | > 200 µM | > 200 µM | – | – | IC50 [10]: > 200 µM |
| CCOP(=O)(OCC)[C@H]1C[C@@H](Cn2ccc(=O)n(C(=O)c3ccccc3)c2=O)ON1C | 100 µM | 65.7 µM | 88.4 µM | > 100 µM | – | > 100 µM | > 100 µM | > 200 µM | > 200 µM | – | – | IC50 [10]: > 200 µM |
| CCOP(=O)(OCC)C1CC(Cn2c(=O)n(Cc3ccccc3F)c(=O)c3ccccc32)ON1Cc1ccccc1 (configuration not stated) | 100 µM | 4.7 µM | 5.1 µM | 100 µM | 11.8 µM | 8.94 µM | ≥ 6.5 µM | 17 µM | 20 µM | – | 11.8 µM | IC50 ([17]; Homo sapiens, HeLa, 96 h): 17 µM; IC50 ([18]; Homo sapiens, HMEC-1): 23 µM; Ratio EC50 [19]: 10 - 14 |
| CCOP(=O)(OCC)[C@H]1C[C@@H](Cn2c(=O)n(C(=O)c3ccccc3)c(=O)c3ccccc32)ON1C | 100 µM | 7.7 µM | 10.9 µM | > 100 µM | – | > 100 µM | > 100 µM | > 200 µM | 74 µM | – | – | IC50 [10]: > 200 µM |
| Nc1ccn(C[C@@H](CO)OCP(=O)(O)O)c(=O)n1 [CIDOFOVIR] | > 300 µM | – | – | – | – | 1.44 µM | 0.81 µM | – | – | > 250 µM | > 300 µM | EC50 [21]: 2 µM; EC50 [13]: 2 µM; EC50 [22]: 3.8 µM; EC50 [11]: 10 µM |
| CCOP(=O)(OCC)C1CC(Cn2c(=O)n(Cc3ccc(F)cc3)c(=O)c3ccccc32)ON1Cc1ccccc1 (mixture of isomers; cis) | – | > 4 µM | > 4 µM | – | – | > 4 µM | – | 19 µM | 17 µM | – | – | MCC [15]: 20 µM; MCC [16]: 20 µM; EC50 [7]: > 4 µM; IC50 ([17]; Homo sapiens, HeLa, 96 h): 17 µM; IC50 ([18]; Homo sapiens, HMEC-1): 27 µM |
